Results of several laboratories.
Protocols differ between the studies behind these lines.
Read-out: cell growth or viability

SMILES	cell line	method	tested at	time	endpoint	result
Cc1ccccc1Cn1cc(-c2cccc(NC(=O)Nc3ccc(F)cc3)c2)nn1	MCF7	CCK-8	50 µM	48 h	viability	100%
NC(=O)C1CCCN1C(=O)Nc1ccccc1/N=c1\cc(-c2ccc3c(c2)OCCO3)oc2cc(F)ccc12 (stereo not drawn)	MCF7	CCK-8	1 µM		inhibition	7.19%
Cc1n[nH]c2ccc3nc(-c4ccc(C(=O)NCCN(C)C)cc4F)c4c(c3c12)CCCCC4	NOMO-1			72 h	GI50	2730 nM
O=C(C[C@@H](C(F)F)n1ccc(F)n1)N1CCC(O)(Cn2cnc3c(cnn3-c3ccc(F)cc3)c2=O)CC1	CAPAN-1	SRB	27.43 nM	5 days	viability	66.3%
O=C(Nc1ccc(Cl)cc1)Nc1cccc(-c2cn(Cc3cccc(Br)c3)nn2)c1	MCF7	CCK-8	50 µM	72 h	viability	72.8%
CC(C)(C)[C@H](N)C(=O)Nc1ccccc1/N=c1\cc(-c2ccc3c(c2)OCO3)oc2ccccc12	MCF7	CCK-8	1 µM		inhibition	21.3%
O=C(Nc1ccc(-c2cn(Cc3ccc(Br)cc3)nn2)cc1)Nc1ccccc1Br	MCF7	CCK-8	50 µM	72 h	viability	103%
COc1ccc2/c(=N/c3ccccc3NC(=O)[C@@H](N)C(C)(C)C)cc(-c3ccc4c(c3)OCCO4)oc2c1	MCF7	CCK-8	1 µM		inhibition	8.1%
CN(C)CCNC(=O)c1ccc(-c2nc3ccc4[nH]ncc4c3c3c2CCCC3)cc1	NOMO-1			72 h	GI50	568 nM
COc1ccc(NC(=O)NCc2cn(Cc3ccccc3C)nn2)cc1	MCF7	CCK-8	50 µM	48 h	viability	96.3%
COc1ccc2oc(-c3ccc4nc(N)oc4c3)c/c(=N\c3ccccc3NC(=O)CCN)c2c1	MCF7	CCK-8	1 µM		inhibition	15%
O=C(Nc1ccc(Cl)cc1)Nc1ccc(-c2cn(Cc3cccc(Cl)c3)nn2)cc1	MCF7	CCK-8	50 µM	72 h	viability	98.2%
Cc1n[nH]c2ccc3nc(-c4ccc(C(=O)NCCN(C)C)cc4)c4c(c3c12)CCCCC4	NOMO-1			72 h	GI50	3080 nM
COc1ccc2/c(=N/c3ccccc3NC(=O)[C@@H](N)CO)cc(-c3ccc4c(c3)OCCO4)oc2c1	MCF7	CCK-8	1 µM		inhibition	8.55%
COc1ccc(NC(=O)Nc2ccc(-c3cn(Cc4ccc(Cl)cc4)nn3)cc2)cc1	MCF7	CCK-8	50 µM	72 h	viability	99%
O=C(Nc1ccc(-c2cn(Cc3ccc(Cl)cc3)nn2)cc1)Nc1ccccc1Br	MCF7	CCK-8	50 µM	48 h	viability	99.3%
Nc1nc2ccc(-c3c/c(=N\c4ccccc4NC(=O)C4CCNC4)c4ccccc4o3)cc2o1 (stereo not drawn)	MCF7	CCK-8	1 µM		inhibition	11.6%
O=C(Nc1ccc(Cl)cc1)Nc1cccc(-c2cn(Cc3cccc(Cl)c3)nn2)c1	MCF7	CCK-8	50 µM	72 h	viability	70.5%
C[C@H](N)C(=O)Nc1ccccc1/N=c1\cc(-c2ccc3c(c2)OCCO3)oc2cc(F)ccc12	MCF7	CCK-8	1 µM		inhibition	3.33%
COc1ccc(NC(=O)Nc2ccc(-c3cn(Cc4cccc(Cl)c4)nn3)cc2)cc1	MCF7	CCK-8	50 µM	72 h	viability	98.2%
CN(C)CCNC(=O)c1ccc(-c2nc3ccc4[nH]ncc4c3c3c2CCCC3)c(F)c1	NOMO-1			72 h	GI50	3080 nM
COc1ccc(NC(=O)Nc2ccc(-c3cn(Cc4ccc(Br)cc4)nn3)cc2)cc1	MCF7	CCK-8	50 µM	48 h	viability	98.4%
O=C(NCc1cn(Cc2ccc(Cl)cc2)nn1)Nc1ccc(Cl)cc1	MCF7	CCK-8	50 µM	48 h	viability	80.8%
COc1ccc2/c(=N/c3ccccc3NC(=O)CN)cc(-c3ccc4c(c3)OCCO4)oc2c1	MCF7	CCK-8	1 µM		inhibition	9.77%
COc1ccc(NC(=O)Nc2cccc(-c3cn(Cc4ccc(Br)cc4)nn3)c2)cc1	MCF7	CCK-8	50 µM	72 h	viability	98.4%
O=C(Nc1ccc(Cl)cc1)Nc1ccc(-c2cn(Cc3ccc(Cl)cc3)nn2)cc1	MCF7	CCK-8	50 µM	48 h	viability	94.6%
Cc1n[nH]c2ccc3nc(-c4ccc(C(=O)NCCN(C)C)cc4F)c4c(c3c12)CCCC4	NOMO-1			72 h	GI50	292 nM
